B1: 5-hydroxytryptamine receptor 2A (Mus musculus), P35363 (protein)
chain: MEILCEDNISLSSIPNSLMQLGDDSRLYPNDFNSRDANTSEASNWTIDAENRTNLSCEGYLPPTCLSILHLQEKNWSALLTTVVIILTIAGNILVIMAVSLEKKLQNATNYFLMSLAIADMLLGFLVMPVSMLTILYGYRWPLPSKLCAVWIYLDVLFSTASIMHLCAISLDRYVAIQNPIHHSRFNSRTKAFLKIIAVWTISVGISMPIPVFGLQDDSKVFKEGSCLLADDNFVLIGSFVAFFIPLTIMVITYFLTIKSLQKEATLCVSDLSTRAKLSSFSFLPQSSLSSEKLFQRSIHREPGSYAGRRTMQSISNEQKACKVLGIVFFLFVVMWCPFFITNIMAVICKESCNENVIGALLNVFVWIGYLSSAVNPLVYTLFNKTYRSAFSRYIQCQYKENRKPLQLILVNTIPTLAYKSSQLQVGQKKNSQEDAEPTANDCSMVTLGNQHSEEMCTDNIETVNEKVSCV
B2: 5-hydroxytryptamine receptor 2C (Mus musculus), P34968 (protein)
chain: MVNLGTAVRSLLVHLIGLLVWQFDISISPVAAIVTDTFNSSDGGRLFQFPDGVQNWPALSIVVIIIMTIGGNILVIMAVSMEKKLHNATNYFLMSLAIADMLVGLLVMPLSLLAILYDYVWPLPRYLCPVWISLDVLFSTASIMHLCAISLDRYVAIRNPIEHSRFNSRTKAIMKIAIVWAISIGVSVPIPVIGLRDESKVFVNNTTCVLNDPNFVLIGSFVAFFIPLTIMVITYFLTIYVLRRQTLMLLRGHTEEELRNISLNFLKCCCKKGDEEENAPNPNPDQKPRRKKKEKRPRGTMQAINNEKKASKVLGIVFFVFLIMWCPFFITNILSVLCGKACNQKLMEKLLNVFVWIGYVCSGINPLVYTLFNKIYRRAFSKYLRCDYKPDKKPPVRQIPRVAATALSGRELNVNIYRHTNERVVRKANDTEPGIEMQVENLELPVNPSNVVSERISSV

Key:
Type in all cases: functional
[1] = substrate: COc1cc(CC(C)N)c(OC)cc1I; assay: (§1) The maximum responses of [3H]- inositol monophosphate accumulation in cells expressing the 5-hydroxytryptamine 2A receptor
[2] = substrate: COc1cc(C(F)(F)F)c(OC)cc1CCN; assay: as §1
[3] = substrate: COc1cc(C(F)(F)F)c(OC)cc1CC(C)N; assay: as §1
[4] = substrate: COc1cc(CC(C)N)c(OC)cc1I; assay: (§2) The maximum responses of [3H]- inositol monophosphate accumulation in cells expressing the 5-hydroxytryptamine 2C receptor
In short: (§3)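 A9 cells expressing cloned 5-HT2C receptor, labelled 18 h with 1 μCi/mL [3H]inositol in inositol-free DMEM with dialysed serum. Compounds given 60 min with 10 mM LiCl in Krebs bicarbonate buffer, then [3H]inositol monophosphate accumulation measured. Expressed as % of the 5-HT (10^-5 M) maximum minus control. Vmax by nonlinear regression. Triplicates in three experiments, mean ± SE.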

[5] = substrate: COc1cc(C(F)(F)F)c(OC)cc1CCN; assay: as §2; in short: as §3
[6] = substrate: COc1cc(C(F)(F)F)c(OC)cc1CC(C)N; assay: as §2; in short: as §3

Protein | Vmax [1] | Vmax [2] | Vmax [3] | Vmax [4] | Vmax [5] | Vmax [6]
B1 | 94 | 58 | 91 | – | – | –
B2 | – | – | – | 82 | 80 | 82

— ChEMBL document CHEMBL1127290, “1-(2,5-Dimethoxy-4-(trifluoromethyl)phenyl)-2-aminopropane: a potent serotonin 5-HT2A/2C agonist” (J Med Chem, 1994)
